Test results: ChEMBL document CHEMBL4028836, “Optimization of M4 positive allosteric modulators (PAMs): The discovery of VU0476406, a non-human primate in vivo tool compound for translational pharmacology” (Bioorg Med Chem Lett, 2017)
Each block holds one molecule with its values, some of them ahead of it. The source made the active and inactive calls. The calls are words filed in the database; no cut-off is given here.

Columns and labels:
[1] = target: T1, Muscarinic acetylcholine receptor M4 (Homo sapiens, UniProt P08173); experiment: Positive allosteric modulation of human M4 receptor expressed in CHO cells coexpressing Gqi5 assessed as increase in acetylcholine-induced calcium mobilization; type: functional, cell-based
T1 sequence (P08173 whole entry): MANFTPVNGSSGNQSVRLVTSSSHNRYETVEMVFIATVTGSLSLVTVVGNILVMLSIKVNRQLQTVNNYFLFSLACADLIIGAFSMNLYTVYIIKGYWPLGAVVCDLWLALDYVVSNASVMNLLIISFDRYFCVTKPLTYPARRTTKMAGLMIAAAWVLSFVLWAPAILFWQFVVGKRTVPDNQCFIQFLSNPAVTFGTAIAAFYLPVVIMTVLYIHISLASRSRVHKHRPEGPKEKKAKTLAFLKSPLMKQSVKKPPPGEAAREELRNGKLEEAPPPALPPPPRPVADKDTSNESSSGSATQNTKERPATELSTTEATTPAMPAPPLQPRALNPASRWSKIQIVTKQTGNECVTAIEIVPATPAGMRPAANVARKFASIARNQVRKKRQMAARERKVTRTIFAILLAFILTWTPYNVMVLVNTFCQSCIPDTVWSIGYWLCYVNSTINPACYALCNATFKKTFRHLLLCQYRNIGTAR
How it was run: (§1)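 Calcium mobilization in CHO cells expressing hM4 with Gqi5. Compound added in presence of a fixed EC20 concentration of acetylcholine. Values are means of three independent experiments, each run in triplicate.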

[2] = target: T2, Muscarinic acetylcholine receptor M4 (Homo sapiens) (UniProt P08173); experiment: Positive allosteric modulation of human M4 receptor expressed in CHO cells coexpressing Gqi5 assessed as increase in acetylcholine-induced calcium mobilization relative to acetylcholine; type: functional, cell-based; how it was run: as §1
T2 sequence (whole entry): T1 sequence (P08173 whole entry)

[3] = Brain to plasma permeability coefficient, Kp of the compound in cynomolgus monkey at 145 MBq, iv measured at 2 hrs post dose by PET analysis; type: ADME, organism-based, Macaca fascicularis
How it was run: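 PET study in one cynomolgus monkey given a single IV dose of [18F]-labelled compound (145 MBq), with roughly 2 hr of data acquisition after dosing. Whole and regional brain distribution of total and calculated unbound compound was determined.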

[4] = Ratio of unbound brain to plasma concentration in cynomolgus monkey at 145 MBq, iv measured at 2 hrs post dose by PET analysis; type: ADME, organism-based, Macaca fascicularis; details: read-out: K(p,uu,brain)
How it was run: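 Whole and regional brain distribution of total and calculated unbound drug in one cynomolgus monkey. PET after a single IV dose of [18F]-labelled compound (145 MBq), with about 2 h of data acquisition post-dose.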

[5] = Ratio of unbound CSF to plasma concentration in cynomolgus monkey at 145 MBq, iv measured at 2 hrs post dose by PET analysis; type: ADME, organism-based, Macaca fascicularis
Cytochrome P450 1A2 = target: T3, Cytochrome P450 1A2 (Homo sapiens, UniProt P05177); experiment: Inhibition of CYP1A2 (unknown origin); type: ADME
T3 sequence (P05177 whole entry): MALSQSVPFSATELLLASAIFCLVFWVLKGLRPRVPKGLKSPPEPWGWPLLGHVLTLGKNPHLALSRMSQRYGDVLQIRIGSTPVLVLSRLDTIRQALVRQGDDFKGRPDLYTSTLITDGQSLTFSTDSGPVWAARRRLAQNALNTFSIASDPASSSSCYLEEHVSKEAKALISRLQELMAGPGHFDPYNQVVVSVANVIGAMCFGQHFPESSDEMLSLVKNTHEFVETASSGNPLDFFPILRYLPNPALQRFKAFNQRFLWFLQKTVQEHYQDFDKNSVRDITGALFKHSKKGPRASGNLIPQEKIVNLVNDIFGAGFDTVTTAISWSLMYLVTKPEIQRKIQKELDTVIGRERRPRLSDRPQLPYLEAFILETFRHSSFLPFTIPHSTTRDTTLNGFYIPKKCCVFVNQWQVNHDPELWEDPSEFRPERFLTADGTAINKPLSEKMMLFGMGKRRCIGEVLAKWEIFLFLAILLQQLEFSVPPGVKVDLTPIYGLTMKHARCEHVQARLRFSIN

Cytochrome P450 2C9 = Cytochrome P450 2C9 (Homo sapiens, UniProt P11712); experiment: Inhibition of CYP2C9 (unknown origin); type: ADME
Chain of Cytochrome P450 2C9 (P11712 whole entry): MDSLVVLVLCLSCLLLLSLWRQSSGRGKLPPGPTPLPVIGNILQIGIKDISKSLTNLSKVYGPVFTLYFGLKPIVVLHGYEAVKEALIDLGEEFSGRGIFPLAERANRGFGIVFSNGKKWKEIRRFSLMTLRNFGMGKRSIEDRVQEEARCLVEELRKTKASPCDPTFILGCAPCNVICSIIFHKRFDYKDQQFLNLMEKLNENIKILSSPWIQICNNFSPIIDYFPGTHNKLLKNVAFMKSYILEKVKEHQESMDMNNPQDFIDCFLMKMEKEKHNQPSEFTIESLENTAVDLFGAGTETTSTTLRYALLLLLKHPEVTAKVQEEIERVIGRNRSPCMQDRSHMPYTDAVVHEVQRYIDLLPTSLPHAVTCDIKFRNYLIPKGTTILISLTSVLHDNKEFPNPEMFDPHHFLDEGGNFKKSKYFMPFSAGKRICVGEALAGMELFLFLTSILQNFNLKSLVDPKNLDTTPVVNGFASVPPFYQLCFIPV

Cytochrome P450 2D6 = Cytochrome P450 2D6 (Homo sapiens, UniProt P10635); experiment: Inhibition of CYP2D6 (unknown origin); type: ADME
Chain of Cytochrome P450 2D6 (P10635 whole entry): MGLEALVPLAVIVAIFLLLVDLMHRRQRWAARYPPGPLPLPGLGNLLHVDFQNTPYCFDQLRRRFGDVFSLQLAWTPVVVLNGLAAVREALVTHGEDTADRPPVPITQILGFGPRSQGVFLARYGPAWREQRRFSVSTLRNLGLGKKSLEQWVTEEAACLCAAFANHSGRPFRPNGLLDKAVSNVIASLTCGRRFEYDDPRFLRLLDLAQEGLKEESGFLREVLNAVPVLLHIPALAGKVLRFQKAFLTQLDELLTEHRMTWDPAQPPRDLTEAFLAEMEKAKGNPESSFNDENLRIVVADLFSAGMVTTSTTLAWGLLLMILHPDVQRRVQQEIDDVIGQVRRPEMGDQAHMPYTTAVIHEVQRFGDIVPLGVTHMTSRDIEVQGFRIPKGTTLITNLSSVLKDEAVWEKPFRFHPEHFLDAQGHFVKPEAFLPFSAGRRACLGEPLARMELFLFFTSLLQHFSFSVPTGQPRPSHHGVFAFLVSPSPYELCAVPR

Cytochrome P450 3A4 = Cytochrome P450 3A4 (Homo sapiens, UniProt P08684); experiment: Inhibition of CYP3A4 (unknown origin); type: ADME
Chain of Cytochrome P450 3A4 (P08684 whole entry): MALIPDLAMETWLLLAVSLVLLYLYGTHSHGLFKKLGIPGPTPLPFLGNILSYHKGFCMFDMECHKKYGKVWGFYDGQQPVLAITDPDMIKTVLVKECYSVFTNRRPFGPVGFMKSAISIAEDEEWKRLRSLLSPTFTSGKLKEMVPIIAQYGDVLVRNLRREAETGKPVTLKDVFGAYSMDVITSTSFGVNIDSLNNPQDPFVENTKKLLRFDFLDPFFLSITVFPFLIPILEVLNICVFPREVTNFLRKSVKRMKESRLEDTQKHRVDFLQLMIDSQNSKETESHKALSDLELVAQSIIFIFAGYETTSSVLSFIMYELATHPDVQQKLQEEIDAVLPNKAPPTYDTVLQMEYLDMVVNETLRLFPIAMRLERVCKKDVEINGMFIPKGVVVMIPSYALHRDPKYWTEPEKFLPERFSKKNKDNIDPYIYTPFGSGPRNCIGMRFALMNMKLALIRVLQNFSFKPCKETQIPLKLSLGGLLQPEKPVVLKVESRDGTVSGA

Rattus norvegicus [6] = experiment: Elimination half-life in Sprague-Dawley rat at 0.1 to 1 mg/kg, iv; type: ADME, organism-based; details: in vivo
Rattus norvegicus [7] = experiment: Volume of distribution at steady state […] in Sprague-Dawley rat at 0.1 to 1 mg/kg, iv; type: ADME, organism-based; details: in vivo
How it was run: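 IV pharmacokinetics in Sprague-Dawley rats at 0.1–1.0 mg/kg. CLp, elimination t½ and Vss derived.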

[8] = Brain to plasma permeability coefficient, Kp of the compound in Sprague-Dawley rat at 0.1 to 0.2 mg/kg, iv measured at 0.25 hrs post dose; type: ADME, organism-based
How it was run: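 Sprague-Dawley rats were dosed IV at 0.1–0.2 mg/kg, with brain and plasma sampled at 0.25 hr. Brain:plasma Kp was calculated, with Kp,uu where unbound fractions were available.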

[9] = Unbound plasma concentration in human; type: ADME, cell-free
[10] = Unbound plasma concentration in rat; type: ADME, cell-free
[11] = target: Muscarinic acetylcholine receptor M4 (Rattus norvegicus) (UniProt P08485); experiment: Positive allosteric modulation of rat M4 receptor assessed as increase in acetylcholine-induced calcium mobilization relative to acetylcholine; type: functional
Chain of Muscarinic acetylcholine receptor M4 (Rattus norvegicus) (P08485 whole entry): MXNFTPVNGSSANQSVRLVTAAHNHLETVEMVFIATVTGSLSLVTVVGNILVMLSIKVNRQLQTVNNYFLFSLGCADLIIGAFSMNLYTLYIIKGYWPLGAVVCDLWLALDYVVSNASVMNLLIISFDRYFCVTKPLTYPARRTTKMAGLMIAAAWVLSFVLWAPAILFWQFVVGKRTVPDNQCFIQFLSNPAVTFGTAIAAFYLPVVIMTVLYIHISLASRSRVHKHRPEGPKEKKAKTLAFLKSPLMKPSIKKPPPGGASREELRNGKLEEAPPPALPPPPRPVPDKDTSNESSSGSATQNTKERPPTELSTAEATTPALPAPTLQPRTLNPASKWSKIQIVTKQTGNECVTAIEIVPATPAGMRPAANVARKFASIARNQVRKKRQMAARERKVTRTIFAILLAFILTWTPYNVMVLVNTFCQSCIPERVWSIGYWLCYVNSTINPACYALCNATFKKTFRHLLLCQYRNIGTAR
How it was run: (§2)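 M4 PAM concentration-response curves measured by calcium mobilization at the stated species' receptor. Potency reported as EC50/pEC50 and efficacy as % of acetylcholine maximum.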

Canis lupus familiaris [12] = species: Canis lupus familiaris; experiment: Positive allosteric modulation of dog M4 receptor assessed as increase in acetylcholine-induced calcium mobilization relative to acetylcholine; how it was run: as §2
Macaca fascicularis [13] = species: Macaca fascicularis; experiment: Positive allosteric modulation of cynomolgus monkey M4 receptor assessed as increase in acetylcholine-induced calcium mobilization relative to acetylcholine; how it was run: as §2
[14] = target: Muscarinic acetylcholine receptor M4 (Rattus norvegicus) (UniProt P08485); experiment: Displacement of [3H]NMS from rat M4 receptor
How it was run: (§3)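 Competition binding of ACh against [3H]-N-methylscopolamine at M4 of each species. Combined with ACh concentration-response fold-shift Ca2+ mobilization data to fit operational model parameters (KB, α, β). n=3–4, each in duplicate.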

[15] = target: T2, Muscarinic acetylcholine receptor M4 (Homo sapiens); experiment: Displacement of [3H]NMS from human M4 receptor; how it was run: as §3
Macaca fascicularis [16] = species: Macaca fascicularis; experiment: Displacement of [3H]NMS from cynomolgus monkey M4 receptor; how it was run: as §3
Canis lupus familiaris [17] = species: Canis lupus familiaris; experiment: Activity at dog M2 receptor
Macaca fascicularis [18] = species: Macaca fascicularis; experiment: Activity at cynomolgus monkey M2 receptor
Rattus norvegicus [19] = species: Rattus norvegicus; experiment: Activity at rat GABA-A receptor
How it was run: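 Rat GABAA receptor, benzodiazepine site, radioligand binding in a broad secondary pharmacology panel. IC50 taken from binding. Functional follow-up was run at 10 μM.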

Compound: Cc1nnc2sc(C(=O)NCc3ccc(-c4ccccn4)cc3)c(N)c2c1C
EC50 ([1]; read-out: EC50): 232 nM
EC50 ([1]; read-out: pEC50 (converted)): 214 nM
%max [2]: 75%

Compound: Cc1nnc2sc(C(=O)NCc3ccc(-c4cccnc4[18F])cc3)c(N)c2c1C
Kp [3]: 0.75
Kp uu at 2 h [4]: 1.1
Kp uu at 2 h [5]: 1

Compound: Cc1nnc2sc(C(=O)NCc3ccc(-c4cncc(F)c4)cc3)c(N)c2c1C
EC50 ([1]; read-out: EC50): 144 nM
%max [2]: 78%

Compound: Cc1nnc2sc(C(=O)NCc3ccc(-c4ccc(F)nc4)cc3)c(N)c2c1C
EC50 ([1]; read-out: EC50): 64 nM
%max [2]: 79%
IC50 (Cytochrome P450 1A2): 790 nM
IC50 (Cytochrome P450 2C9): 26 µM
IC50 (Cytochrome P450 2D6): > 30 µM
IC50 (Cytochrome P450 3A4): 25 µM
beta t1/2 (Rattus norvegicus [6]): 0.48 h
Vdss (Rattus norvegicus [7]): 0.6 L/kg
Kp [8]: 0.13
fraction unbound [9]: 0.023
fraction unbound [10]: 0.004

The remaining lines, values ahead:

EC50 ([1]; read-out: EC50): 1720 nM
EC50 ([1]; read-out: pEC50 (converted)): 1550 nM
%max [2]: 86%
Compound: Cc1nnc2sc(C(=O)NCc3ccc(-c4ccncc4F)cc3)c(N)c2c1C

EC50 ([1]; read-out: EC50): 187 nM
EC50 ([1]; read-out: pEC50 (converted)): 182 nM
%max [2]: 82%
Compound: Cc1nnc2sc(C(=O)NCc3ccc(Br)cc3)c(N)c2c1C

EC50 ([1]; read-out: EC50): 103 nM
%max [2]: 63%
Compound: Cc1nnc2sc(C(=O)NCc3ccc(-c4cccnc4)cc3)c(N)c2c1C

EC50 ([1]; read-out: EC50): 58 nM
%max [2]: 92%
IC50 (Cytochrome P450 1A2): 2500 nM
IC50 (Cytochrome P450 2C9): 25 µM
IC50 (Cytochrome P450 2D6): > 30 µM
IC50 (Cytochrome P450 3A4): 24 µM
beta t1/2 (Rattus norvegicus [6]): 1.7 h
Vdss (Rattus norvegicus [7]): 0.5 L/kg
Kp [8]: 0.21
fraction unbound [9]: 0.029
fraction unbound [10]: 0.002
Compound: Cc1nnc2sc(C(=O)NCc3ccc(-c4ccnc(F)c4)cc3)c(N)c2c1C

%max [2]: 74%
%max [11]: 72%
%max (Canis lupus familiaris [12]): 49%
%max (Macaca fascicularis [13]): 64%
Kb [14]: 370 nM
Kb [15]: 2800 nM
Kb (Macaca fascicularis [16]): 2100 nM
Activity (Canis lupus familiaris [17]): inactive
Activity (Macaca fascicularis [18]): inactive
Activity (Rattus norvegicus [19]): inactive
Compound: Cc1nnc2sc(C(=O)NCc3ccc(-c4cccnc4F)cc3)c(N)c2c1C

EC50 ([1]; read-out: EC50): > 10000 nM
%max [2]: 31%
Compound: Cc1nnc2sc(C(=O)NCc3ccccc3Br)c(N)c2c1C
